Results from different studies.
Each line is one published result; the experiments were not run side by side.
Target: Dual specificity protein kinase TTK (TTK, Homo sapiens, UniProt P33981)
One construct used (P33981 1-857): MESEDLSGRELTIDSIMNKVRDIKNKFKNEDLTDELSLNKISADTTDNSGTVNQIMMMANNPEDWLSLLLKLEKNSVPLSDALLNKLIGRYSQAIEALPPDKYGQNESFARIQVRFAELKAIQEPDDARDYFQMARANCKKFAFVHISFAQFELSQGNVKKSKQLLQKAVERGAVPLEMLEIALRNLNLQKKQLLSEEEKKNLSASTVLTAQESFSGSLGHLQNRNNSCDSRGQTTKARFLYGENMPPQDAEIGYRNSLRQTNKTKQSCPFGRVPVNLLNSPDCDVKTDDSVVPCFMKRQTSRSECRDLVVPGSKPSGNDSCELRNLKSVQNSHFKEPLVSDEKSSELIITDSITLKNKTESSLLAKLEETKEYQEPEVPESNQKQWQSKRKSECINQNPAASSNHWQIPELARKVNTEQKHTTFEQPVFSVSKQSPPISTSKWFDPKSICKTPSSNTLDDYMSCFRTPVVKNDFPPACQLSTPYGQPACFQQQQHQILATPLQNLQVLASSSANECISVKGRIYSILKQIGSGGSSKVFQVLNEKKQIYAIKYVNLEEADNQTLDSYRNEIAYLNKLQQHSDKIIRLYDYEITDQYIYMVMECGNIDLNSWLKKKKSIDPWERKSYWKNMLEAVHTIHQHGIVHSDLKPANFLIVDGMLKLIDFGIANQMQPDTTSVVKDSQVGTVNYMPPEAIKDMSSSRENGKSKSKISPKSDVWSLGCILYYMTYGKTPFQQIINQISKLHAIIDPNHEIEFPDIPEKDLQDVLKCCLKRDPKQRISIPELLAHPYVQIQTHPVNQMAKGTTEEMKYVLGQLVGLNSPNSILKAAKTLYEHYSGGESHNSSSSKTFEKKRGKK

CO[C@@H](C)c1c(Nc2ccc([C@@H](N(C)C(=O)C3CCS(=O)(=O)CC3)C(F)(F)F)cc2)cnc2cc(Cl)nn12  remaining binding (cell-free assay; competition with immobilised ligand; 1 µM): 100%
CCN1CCN(Cc2ccc(C(=O)Nc3ccc(C)c(Oc4ccc5c(c4)CC(=O)N5)c3)cc2C(F)(F)F)CC1  remaining binding (binding; competition with immobilised ligand; 1 µM): 100%
COc1cnc(Nc2cccc(S(N)(=O)=O)c2)nc1N1CCN(c2ccccc2)C(=O)C1  remaining binding (binding; competition with immobilised ligand; 1 µM): 77%
c1cncc(-c2cccc(Nc3nccc(NC4CCCCC4)n3)c2)c1  remaining binding (binding; competition with immobilised ligand; 10 µM): 30%
O=C(Nc1c[nH]nc1C(=O)NC1CCNCC1)c1cc(F)cc(F)c1  remaining binding (binding; competition with immobilised ligand; 1 µM): 100%
CSc1cccnc1N1CCN(Cc2nc3ccccc3[nH]2)CC1  remaining binding (cell-free assay; competition with immobilised ligand; 1 µM): 98%
Cc1cnc(Nc2ccc(C(=O)N3CCC(N4CCCC4)CC3)cc2)nc1-c1cc2ccccc2s1  remaining binding (binding; competition with immobilised ligand; 1 µM): 26%
CC1=C(C#N)C(c2ccc3c(c2)c(NC(=O)c2ccccc2C)nn3C)C(C#N)=C(C)N1  remaining binding (cell-free assay; competition with immobilised ligand; 1 µM): 82%
COc1ncc2cc3ccccc3nc2c1C#N  remaining binding (cell-free assay; competition with immobilised ligand; 5 µM): 85%
CNC(=O)Nc1ccc2c(c1)CC[C@@]21OC(=O)N(CC(=O)N(Cc2ccc(F)cc2)[C@@H](C)C(F)(F)F)C1=O  remaining binding (cell-free assay; competition with immobilised ligand; 1 µM): 100%
C[C@@H]1CCN(c2nccc(-c3cnn4ncccc34)n2)C1  remaining binding (binding; 1 µM): 46%
CNC(=O)[C@@H]1CC[C@@H](n2c(-c3ccc4cnccc4c3)nc3ccc(C(=O)NCc4cccc(C(N)=O)c4)cc32)C1  remaining binding (binding; competition with immobilised ligand; 1 µM): 100%
CN(C)c1ncc(F)c(-c2cnn3ncccc23)n1  remaining binding (binding; 1 µM): 66%
O=C(NCCCN1CCOCC1)c1ccc(Nc2nccc(-c3cc4ccccc4s3)n2)cc1  remaining binding (binding; competition with immobilised ligand; 1 µM): 72%
CN(C)c1nccc(-c2cnn3ncccc23)n1  remaining binding (binding; 1 µM): 100%
COc1ccc2c(c1)O[C@H](c1ccc(OC)c(OC)c1)C[C@@H]2NC(=O)C1(c2ccc3c(c2)OC(F)(F)O3)CC1  remaining binding (cell-free assay; competition with immobilised ligand; 1 µM): 100%
N[C@@H]1CCN(c2nccc(-c3cnn4ncccc34)n2)C1  remaining binding (binding; 1 µM): 100%
O=C(c1ccc(Nc2ncc(Cl)c(-c3cc4ccccc4s3)n2)cc1)N1CCC(N2CCCC2)CC1  remaining binding (binding; competition with immobilised ligand; 1 µM): 41%
CN(CCCC(F)(F)F)c1nccc(-c2cnn3ncccc23)n1  remaining binding (binding; 1 µM): 64%
CCC(=O)N[C@H]1CC[C@@H](C(=O)N(C)c2ccc(-c3nc4ccccc4o3)cc2)C1  remaining binding (cell-free assay; competition with immobilised ligand; 1 µM): 100%
